Reference: ChEMBL document CHEMBL1240409, “Design, synthesis and evaluation of (E)-alpha-benzylthio chalcones as novel inhibitors of BCR-ABL kinase” (Bioorg Med Chem, 2010)

How the values were obtained:
DU-145 = test: Growth inhibition of human DU145 cells after 96 hrs by trypan blue exclusion assay; format: functional; conditions: DU-145, 96 h
K562 = test: Growth inhibition of human K562 cells expressing p210Bcr/Abl after 96 hrs by trypan blue exclusion assay; format: functional, cell-based; conditions: K562, 96 h
Method in brief: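 K562 cells were kept in RPMI with 10% FBS and penicillin–streptomycin at 37 °C under 5% CO2. Cells were seeded at 1 × 10^5 cells/mL with a range of compound concentrations, using DMSO as the negative control. After 96 h, viability was counted by Trypan blue exclusion and expressed as percent of DMSO control to derive GI50.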

Row | Compound | GI50 (DU-145) | GI50 (K562)
1 | O=C(/C(=C\c1ccc(O)c(Br)c1)Sc1ccc(Br)cc1)c1c(F)c(F)c(F)c(F)c1F | 1 µM | 1 µM
2 | O=C(/C(=C\c1cc([N+](=O)[O-])ccc1F)S(=O)(=O)Cc1ccc(F)cc1)c1ccc(Br)cc1 | > 100 µM | 50 µM
3 | O=C(/C(=C\c1ccc(Br)cc1)SCc1ccc(Cl)cc1)c1ccc(Cl)cc1 | 1 µM | 1 µM
4 | Cc1ccc(S/C(=C/c2ccc(Cl)cc2)C(=O)c2ccc(Br)cc2)cc1 | 10 µM | 1 µM
5 | O=C(/C(=C\c1ccc(O)cc1)SCc1ccc(Cl)cc1)c1ccc(Br)cc1 | 10 µM | 1 µM
6 | CN(C)c1ccc(/C=C(\C(=O)c2ccc(Br)cc2)S(=O)(=O)Cc2ccc(F)cc2)cc1 | 50 µM | 50 µM
7 | CN(C)c1ccc(/C=C(/SCc2ccc(F)cc2)C(=O)c2ccc(Br)cc2)cc1 | 50 µM | 1 µM
8 | O=C(/C(=C\c1c(O)cc(O)cc1O)Sc1ccccc1Br)c1ccc(Br)cc1 | > 100 µM | > 100 µM
9 | CN(C)c1ccc(/C=C(/SCc2ccc(F)cc2)C(=O)c2ccc(C(=O)O)cc2)cc1 | 10 µM | 10 µM
10 | O=C(/C(=C\c1ccc([N+](=O)[O-])c(O)c1)Sc1ccc(Br)cc1)c1c(F)c(F)c(F)c(F)c1F | 1 µM | 1 µM
11 | O=C(/C(=C\c1ccc(OC(F)(F)F)cc1)Sc1ccc(Br)cc1)c1ccc(Br)cc1 | 10 µM | 1 µM
12 | O=C(/C(=C\c1ccc(Cl)cc1)SCc1ccccc1Cl)c1ccc(Cl)cc1 | 12 µM | 1 µM
13 | O=C(/C(=C\c1ccc([N+](=O)[O-])c(O)c1)Sc1c(F)c(F)c(F)c(F)c1F)c1ccc(Br)cc1 | 10 µM | 1 µM
14 | O=C(/C(=C\c1cc(Cl)c(O)c(Cl)c1)S(=O)(=O)Cc1ccc(Br)cc1)c1ccc(Br)cc1 | 25 µM | 25 µM
15 | COc1ccc(/C=C(/Sc2ccc(F)cc2)C(=O)c2ccc(OC)cc2)cc1 | 25 µM | 1 µM
16 | Cc1ccc(CS(=O)(=O)/C(=C/c2c(O)cc(O)cc2O)C(=O)c2ccc(Cl)cc2)cc1 | > 100 µM | > 100 µM
17 | Cc1ccc(S(=O)(=O)/C(=C/c2sccc2C)C(=O)c2ccc(Br)cc2)cc1 | 25 µM | 25 µM
18 | Cc1ccsc1/C=C(/SCc1ccc(Cl)c(Cl)c1)C(=O)c1ccc(Cl)cc1 | 50 µM | 50 µM

Row | Compound | GI50 (DU-145) | GI50 (K562)
19 | O=C(/C(=C\c1ccc(O)c([N+](=O)[O-])c1)SCc1ccc(Br)cc1)c1ccc(Cl)cc1Cl | 10 µM | 1 µM
20 | O=C(/C(=C\c1ccc(Br)cc1)S(=O)(=O)Cc1ccc(F)cc1)c1ccc(Cl)cc1 | > 100 µM | 50 µM
21 | O=C(/C(=C\c1c[nH]c2ccccc12)Sc1ccc(Br)cc1)c1ccc(Br)cc1 | 1 µM | 1 µM
22 | O=C(O)c1cc(/C=C(/Sc2ccc(Br)cc2)C(=O)c2c(F)c(F)c(F)c(F)c2F)ccc1O | 25 µM | 25 µM
23 | COc1ccccc1/C=C(/SCc1ccccc1F)C(=O)c1ccc(Cl)cc1 | 10 µM | 1 µM
24 | COc1cc(/C=C(/SCc2ccc(Br)cc2)C(=O)c2ccc(Br)cc2)cc([N+](=O)[O-])c1O | 25 µM | 25 µM
25 | Cc1ccc(S/C(=C/c2c[nH]c3ccc(Br)cc23)C(=O)c2ccc(Br)cc2)cc1 | 1 µM | 10 µM
26 | O=C(/C(=C\c1ccc(F)cc1F)S(=O)(=O)c1ccc(Br)cc1)c1ccc(Br)cc1 | 7.5 µM | 1 µM
27 | O=C(/C(=C\c1ccc(O)c([N+](=O)[O-])c1)Sc1ccc(Br)cc1)c1c(F)c(F)c(F)c(F)c1F | 1 µM | 1 µM
28 | COc1cc(OC)c(/C=C(/SCc2ccc(Cl)cc2)C(=O)c2ccc(Br)cc2)c(OC)c1 | 1 µM | 10 µM
29 | O=C(/C(=C\c1ccc(Oc2ccccc2)cc1)SCc1ccccc1Cl)c1ccc(Cl)cc1 | 1 µM | 1 µM
30 | O=C(/C(=C\c1ccc(OC(F)(F)F)cc1)S(=O)(=O)c1ccc(Br)cc1)c1ccc(Br)cc1 | 25 µM | 25 µM
31 | COc1ccccc1/C=C(/Sc1ccc(C)cc1)C(=O)c1ccc(Br)cc1 | 9 µM | 1 µM
32 | COc1ccc(/C=C(/Sc2ccc(C)cc2)C(=O)c2ccc(Br)cc2)cc1 | 50 µM | 10 µM
33 | CN(C)c1ccc(/C=C(/SCc2ccc(Cl)cc2)C(=O)c2ccc(C(=O)O)cc2)cc1 | 1 µM | 1 µM
34 | O=C(O)c1ccc(C(=O)/C(=C\c2ccc(Cl)c([N+](=O)[O-])c2)SCc2ccc(C(F)(F)F)cc2)cc1 | 1 µM | 1 µM
35 | COc1ccc(S/C(=C/c2ccc(C)s2)C(=O)c2ccc(Cl)cc2)cc1 | 50 µM | 50 µM
36 | CN(C)c1ccc(/C=C(/SCc2ccc(Cl)cc2)C(=O)c2ccc([N+](=O)[O-])cc2)cc1 | > 100 µM | 50 µM

Now from value to compound:

Row | GI50 (DU-145) | GI50 (K562) | Compound
37 | 25 µM | 25 µM | COc1ccc(/C=C(\C(=O)c2ccc(Br)cc2)S(=O)(=O)Cc2ccc(F)cc2)cc1
38 | 10 µM | 10 µM | COc1ccccc1/C=C(/Sc1ccc(Br)cc1)C(=O)c1ccc(Cl)cc1
39 | 10 µM | 10 µM | O=C(/C(=C\c1cc(Cl)c(O)c(Cl)c1)SCc1ccc(Br)cc1)c1ccc(Br)cc1
40 | 1 µM | 1 µM | COc1ccc(S(=O)(=O)/C(=C/c2ccccc2OCc2ccccc2)C(=O)c2ccc(Cl)cc2)cc1
41 | 50 µM | 50 µM | Cc1ccc(/C=C(/SCc2ccc(Cl)cc2Cl)C(=O)c2ccc(Cl)cc2)s1
42 | 25 µM | 10 µM | O=C(/C(=C\c1ccc(O)c([N+](=O)[O-])c1)Sc1ccccc1Br)c1ccc(Cl)cc1
43 | 1 µM | 1 µM | CCOc1ccc(/C=C(\C(=O)c2ccc(Br)cc2)S(=O)(=O)c2ccc(C)cc2)cc1OC
44 | 25 µM | 25 µM | Nc1c(Br)cc(Br)cc1/C=C(\C(=O)c1ccc(Br)cc1)S(=O)(=O)c1ccc(Br)cc1
45 | > 100 µM | > 100 µM | Cc1ccsc1/C=C(/SCc1ccc(Cl)cc1)C(=O)c1ccc([N+](=O)[O-])cc1
46 | 20 µM | 20 µM | O=C(C(=Cc1ccc(Br)cc1)S(=O)(=O)Cc1ccc(I)cc1)c1ccc(I)cc1
47 | 50 µM | 50 µM | O=C(/C(=C\c1ccc(Br)c(O)c1)S(=O)(=O)c1ccc(Br)cc1)c1ccc(Br)cc1
48 | > 100 µM | > 100 µM | Cc1ccc(S(=O)(=O)/C(=C/c2ccc(N(C)C)cc2)C(=O)c2ccc(Cl)cc2)cc1
49 | 10 µM | 25 µM | CSc1ccc(/C=C(\C(=O)c2ccc(Cl)cc2)S(=O)(=O)Cc2ccc(C)cc2)cc1
50 | 10 µM | 10 µM | COc1ccccc1/C=C(/SCc1ccc(F)cc1)C(=O)c1ccc(Br)cc1
51 | 50 µM | 1 µM | CCOc1ccc(/C=C(/SCc2ccc(F)cc2)C(=O)c2ccc(Br)cc2)cc1OC
52 | > 100 µM | 25 µM | COc1cc(OC)c(C=C(C(=O)c2ccc(Cl)cc2)S(=O)(=O)Cc2ccccc2Cl)c(OC)c1
53 | 9 µM | 1 µM | O=C(/C(=C\c1ccc(Br)cc1)SCc1ccc(F)cc1)c1ccc(Cl)cc1
54 | 10 µM | 1 µM | COc1ccccc1/C=C(/SCc1ccc(F)cc1)C(=O)c1ccc(Cl)cc1
55 | 1 µM | 10 µM | O=C(/C(=C\c1ccc(OCc2ccccc2)cc1)SCc1ccc(Cl)cc1)c1ccc(Cl)cc1

Row | GI50 (DU-145) | GI50 (K562) | Compound
56 | > 100 µM | > 100 µM | CN(C)c1ccc(/C=C(\C(=O)c2ccc(C(=O)O)cc2)S(=O)(=O)Cc2ccc(Cl)cc2)cc1
57 | 50 µM | 25 µM | COc1ccsc1/C=C(\C(=O)c1ccc(Br)cc1)S(=O)(=O)Cc1ccc(Cl)cc1
58 | 1 µM | 10 µM | COc1ccccc1/C=C(/SCc1ccc(Cl)cc1)C(=O)c1ccc(Br)cc1
59 | 1 µM | 1 µM | Cc1ccc(/C=C(\C(=O)c2ccc(Cl)cc2)S(=O)(=O)Cc2ccc(Cl)cc2)s1
60 | 10 µM | 1 µM | Cc1ccc(CS/C(=C/c2ccc(Cl)cc2)C(=O)c2ccc(Cl)cc2)cc1
61 | 25 µM | 10 µM | COc1ccc(S(=O)(=O)/C(=C/c2ccc(C)s2)C(=O)c2ccc(Cl)cc2)cc1
62 | 1 µM | 1 µM | COc1cc(/C=C(/Sc2ccc(Br)cc2)C(=O)c2ccc(Br)cc2)ccc1O
63 | 10 µM | 10 µM | O=C(/C(=C\c1ccc(O)cc1)S(=O)(=O)Cc1ccc(Cl)c(Cl)c1)c1ccc(Cl)cc1
64 | > 100 µM | > 100 µM | O=C(O)c1ccc(C(=O)/C(=C\c2ccc(Br)cc2)SCc2ccc(F)cc2)cc1
65 | 10 µM | 10 µM | Nc1ccc(/C=C(/SCc2ccc(F)cc2)C(=O)c2ccc(C(=O)O)cc2)cc1[N+](=O)[O-]
66 | > 100 µM | > 100 µM | Cc1ccc(S(=O)(=O)/C(=C/c2c(O)cc(O)cc2O)C(=O)c2ccc(Br)cc2)cc1
67 | 25 µM | 10 µM | COc1cc(OC)c(/C=C(\C(=O)c2ccc(Cl)cc2)S(=O)(=O)c2ccc(C)cc2)c(OC)c1
68 | 10 µM | 10 µM | Cc1ccc(CS(=O)(=O)/C(=C/c2cc(C)cc(C)c2)C(=O)c2ccc(Cl)cc2)cc1
69 | 8 µM | 8 µM | COc1ccc(/C=C(\C(=O)c2ccc(Br)cc2)S(=O)(=O)c2ccc(Br)cc2)c(OC)c1
70 | 1 µM | 1 µM | COc1ccc(C(=O)C(=Cc2ccc(Br)cc2)S(=O)(=O)Cc2ccc(Br)cc2)cc1
71 | 10 µM | 50 µM | Cc1ccsc1/C=C(/SCc1ccc(Cl)cc1Cl)C(=O)c1ccc(Cl)cc1
72 | 50 µM | 25 µM | O=C(/C(=C\c1ccc(F)cc1Cl)S(=O)(=O)c1ccc(Br)cc1)c1ccc(Br)cc1
73 | 25 µM | 50 µM | O=C(/C(=C\c1cc(Cl)cc(Cl)c1Cl)Sc1ccccc1Br)c1ccc(Cl)cc1
74 | 1 µM | 1 µM | O=C(/C(=C\c1ccc(Br)c(O)c1)Sc1ccc(Br)cc1)c1ccc(Br)cc1
